Platelet DG rel = inhibitors of platelet dense granule secretion, primary screen, cell-based, MLPCN, human platelets | human platelet-rich plasma, SFLLRN dense granule ATP release, luminescence | inhibition, %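 (compounds screened at 7.5 µM in platelet-rich plasma)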 | 300,000 compounds, 0.22% hits;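 active means mean replicate score, as percent of positive control, at or above 50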
STAT3 act = IL-6 driven STAT3 reporter potentiators, primary screen, U3A cells, luciferase, luminescence, MLSCN library. IL-6 STAT3-luciferase reporter; 100% = signal with IL-6 EC80 alone. activation (% of control), % at 5.6 µM. 190,000 compounds, 0.91% hits. AID 871, 2007;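 active means activation above the screen-wide mean of compound activation plus 3 SD, cut at about 130% in these data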;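 further: 0% = background luminescence of wells with medium and substrate only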
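Material: STAT3-luciferase reporter U3A cells. Controls: IL-6-treated wells, 100% activation. Read-out: % activation versus median of IL-6-stimulated wells. Probe or stimulus: IL-6 stimulus at 33 ng/mL final. Timing: compound 1 h, then IL-6 6 h at 37 °C. Signal: reporter luminescence signal.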
PERK inhibitor = block of dimerizer-induced PERK translation repression, primary screen, PERK inhibitor project, CHO PERK-DD cells, SEAP luminescence, HTS | 220,000 compounds, 0.17% hits | CHO PERK-DD fusion, SEAP luminescence translation reporter | Eukaryotic translation initiation factor 2-alpha kinase 3 (Homo sapiens), Q9NZJ5 | inhibition, % at 5.6 µM;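 active means inhibition above the mean inhibition of all tested compounds plus 3 SD, set separately per screening campaign, cut at about 2.9% in these data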;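 further: PERK kinase domain activated by AP20187 dimerizer at 100 nM; 0% = DMSO with dimerizer and 100% = rapamycin at 8.4 µM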
Target sequence (Q9NZJ5 whole entry, looked up, the tested form may be a part): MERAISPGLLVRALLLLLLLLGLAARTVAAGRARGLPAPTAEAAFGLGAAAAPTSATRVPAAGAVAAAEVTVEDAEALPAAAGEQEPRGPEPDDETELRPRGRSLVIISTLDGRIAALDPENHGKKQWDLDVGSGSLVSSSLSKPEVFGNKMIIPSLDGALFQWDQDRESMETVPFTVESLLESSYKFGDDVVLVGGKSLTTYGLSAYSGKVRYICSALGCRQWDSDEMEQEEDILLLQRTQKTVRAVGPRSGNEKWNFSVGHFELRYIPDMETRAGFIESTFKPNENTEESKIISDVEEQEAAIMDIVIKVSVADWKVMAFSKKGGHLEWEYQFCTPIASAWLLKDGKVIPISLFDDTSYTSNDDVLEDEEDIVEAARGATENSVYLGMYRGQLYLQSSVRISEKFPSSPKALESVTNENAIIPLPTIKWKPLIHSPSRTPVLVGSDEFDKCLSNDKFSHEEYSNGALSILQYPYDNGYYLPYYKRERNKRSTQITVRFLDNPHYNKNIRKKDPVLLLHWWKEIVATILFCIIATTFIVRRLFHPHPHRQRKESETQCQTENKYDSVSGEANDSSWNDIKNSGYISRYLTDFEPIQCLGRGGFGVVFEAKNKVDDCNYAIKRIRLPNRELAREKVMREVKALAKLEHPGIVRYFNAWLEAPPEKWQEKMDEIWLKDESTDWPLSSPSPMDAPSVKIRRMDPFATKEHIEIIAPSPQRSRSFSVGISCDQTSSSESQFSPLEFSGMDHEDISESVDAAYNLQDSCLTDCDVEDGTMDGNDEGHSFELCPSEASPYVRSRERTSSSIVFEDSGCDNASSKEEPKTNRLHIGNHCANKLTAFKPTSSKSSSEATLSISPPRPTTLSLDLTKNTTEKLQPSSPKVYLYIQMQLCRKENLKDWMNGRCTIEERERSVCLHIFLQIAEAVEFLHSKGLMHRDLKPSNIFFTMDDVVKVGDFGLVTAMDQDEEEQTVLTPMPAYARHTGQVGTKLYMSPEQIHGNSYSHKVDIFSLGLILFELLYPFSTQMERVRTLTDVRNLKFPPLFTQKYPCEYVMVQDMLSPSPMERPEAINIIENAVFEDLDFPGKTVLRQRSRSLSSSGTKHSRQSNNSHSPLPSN
STAT3 inh-1 = IL-6 driven STAT3 reporter inhibitors, primary screen, U3A cells, luciferase, luminescence, MLSCN library; IL-6 STAT3-luciferase reporter; host cell line lacks STAT1; inhibition, % at 5.5 µM; 190,000 compounds, 0.89% hits;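 active means inhibition above the mean inhibition across all screened compounds plus 3 SD, cut at about 44% in these data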;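 further: 0% = DMSO only wells and 100% = 100 µM nifuroxazide control wells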
STAT1 inh = STAT1 signaling inhibitors, primary screen, cell-based, HTS, luciferase reporter | 200,000 compounds, 0.35% hits | NIH 3T3 STAT1-luciferase reporter, IFN-gamma, luminescence | inhibition, % at 5.5 µM;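 active means inhibition above a set limit, the mean inhibition across all tested compounds plus 3 SD, cut at about 34% in these data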;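 further: 0% = IFN-gamma with DMSO and 100% = IFN-gamma with 300 µM nifuroxazide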
STAT3 inh-2 = STAT3 reporter inhibitors, retest of hits, confirmation, U3A cells, luciferase, luminescence; IL-6 STAT3 luciferase reporter; cell line lacks STAT1; inhibition, % at 5.7 µM; shares compounds with STAT3 inh-1; 1,200 compounds, 45% hits; AID 1265, 2008;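 active means inhibition above the hit cutoff computed for the primary STAT3 screen, cut at about 44% in these data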;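 further: 0% = IL-6 plus DMSO and 100% = IL-6 plus nifuroxazide control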
NFkB inh STAT3ct = NF-kB reporter inhibitors in human cells, confirmation, counter-screen for STAT3 inhibitor project, cell-based, HEK293T, luciferase, TNF-alpha stimulus | TNF-alpha induced | 1,200 compounds, 36% hits | shares compounds with STAT3 inh-1 | inhibition, % at 5.7 µM;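 active means inhibition above the mean of solvent-only control wells plus 3 SD, cutoff set per campaign, cut at about 13% in these data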;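 further: 0% = TNF-alpha with DMSO and 100% = TNF-alpha with MG high control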
STAT1 inh 2 = STAT1 reporter inhibitors, IFN-gamma induced, confirmation, counter-screen for STAT3 inhibitor project, cell-based, NIH 3T3, luciferase luminescence; shares compounds with STAT3 inh-1; NIH 3T3 STAT1-luciferase reporter; inhibition, % at 5.7 µM; 1,200 compounds, 27% hits; AID 1317, 2008;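 active means inhibition above the mean plus 3 SD of solvent-only control wells, limit set per screening run, cut at about 16% in these data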;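 further: 0% = DMSO with IFN-gamma and 100% = nifuroxazide control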
Starred values were filed as active, the others as inactive; x = no result given. Only some compounds are listed: those with a hit (about 1.4% of all), similar ones and a draw of the others.

SMILES	Platelet DG rel	STAT3 act	PERK inhibitor	STAT3 inh-1	STAT1 inh	STAT3 inh-2	NFkB inh STAT3ct	STAT1 inh 2
CCC(=O)Oc1ccc(-c2nc(-c3cccnc3)no2)cc1	81*	62	1	46*	-20	25	-16	-39
O=C(OCc1nc2ccsc2c(=O)[nH]1)c1ccc(Cl)s1	16	x	x	x	x	x	x	x
Cc1ccc(NC(=O)COc2ccccc2[N+](=O)[O-])nc1	4	60	1	51*	5	18	-25	-95
Cc1ccc(/C=[N+](\[O-])c2ccc(N(C)C)cc2)c2nsnc12	6	83	0	24	-72	x	x	x
O=C1c2ccccc2C(=O)C1c1ccc2ccccc2n1	18	63	0	49*	-25	8	42*	-27
O=C1C(c2ccnc3ccccc23)=C(O)c2ccccc21	20	63	0	48*	7	9	38*	-30
Cc1cccc(N/C(N)=N/c2nc(C)cc(=O)[nH]2)c1	0	96	1	10	-1	x	x	x
O=C1Nc2ccccc2/C1=C\C(=O)c1ccccc1	-2	x	x	x	x	x	x	x
C=CCn1c(N(C)C)nc2c1c(=O)[nH]c(=O)n2C	-4	x	x	x	x	x	x	x
O=C(Oc1ccc(N2C(=O)CCC2=O)cc1)c1ccccc1Cl	-14	104	1	0	3	x	x	x
Oc1ccc(N=Nc2ccc3c(c2)OCCO3)c2cccnc12	7	51	0	63*	9	-5	-12	-37
CC(=Nc1ccc(C)cc1)c1sc2ccccc2c1O	20	54	1	56*	-59	10	-35	-153
COc1ccc(NC(=O)C(C)N2c3cccc4cccc(c34)S2(=O)=O)cc1 (stereo not drawn)	-10	95	0	13	-1	x	x	x
Cn1c(=O)c(C(=O)CN2CC(=O)Nc3ccccc32)c(N)n(Cc2ccccc2)c1=O	-1	104	0	0	6	x	x	x
CC1(C)CC(=O)C(C=NCCN2CCNCC2)=C(O)C1	-5	108	1	-8	-4	x	x	x
C/C(=N/NC(=O)c1ccccn1)c1ccco1	40	66	1	44*	-9	11	-16	-43
C/C(=N\NC(=O)CNc1cccc(Cl)c1C)C1CC1	-1	88	0	19	-1	x	x	x
Cc1ccc2[nH]c3c(NCc4ccco4)ncnc3c2c1	-2	54	-1	60*	19	45*	-4	11
Cc1cccc(-c2nc3cc(NC(=O)C4CCCO4)ccc3o2)c1 (stereo not drawn)	59*	42	0	72*	-34	46*	-5	-76
CC1=NC(=O)C(N=Nc2cccc(C(=O)O)c2)N1c1ccccc1 (stereo not drawn)	8	45	1	65*	29	41	18*	-30
CCOc1ccc(-c2nnc(-c3cccs3)o2)cc1	6	39	0	79*	31	34	-3	-88
CCC(=O)Nc1ccc2oc(-c3cccc(C)c3)nc2c1	x	50	0	64*	-3	25	-19	-110
CCOC(=O)N1CCC(N2C(=O)c3ccccc3C2Nc2ccc(S(=O)(=O)N3CCCCC3)cc2)CC1 (stereo not drawn)	4	94	0	13	-2	x	x	x
O=C(Nc1ccc(S(=O)(=O)N2CCCC2)cc1)c1ccc(CN2CCc3ccccc3C2)cc1	4	29	-2	82*	21	85*	34*	2
O=C(c1ccc2c(c1)OCCO2)N1CCN(c2ncc(C(F)(F)F)cc2Cl)CC1	-4	x	x	x	x	x	x	x
